Data taken from ChEMBL document CHEMBL1130202, “Biologically active heteroarotinoids exhibiting anticancer activity and decreased toxicity” (J Med Chem, 1997).

The molecules below were run on CC-B (assay: Relative transcriptional activation activity relative to t-RA).
Format: functional, Homo sapiens
Procedure, shortened: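 CC-B reporter cells (CC-1 cervical line carrying a CAT gene under a RARE with a tk promoter) were seeded at 4×10^5 cells/well in MEM with nonessential amino acids, pyruvate and 10% FBS, the serum lots having negligible t-RA by HPLC. Triplicate cultures were screened at 10^-6 M with 0.1% DMSO final. After 48 h, CAT activity ([3H]acetyl-CoA) per mg protein was taken as treated/control and expressed relative to t-RA. Average of three experiments.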

Going from `CCOC(=O)c1ccc(OC(=O)c2ccc3c(c2)C(C)(C)CCN3C)cc1` to `CCOC(=O)c1ccc(OC(=O)c2ccc3c(c2)C(C)(C)CCO3)cc1`, the Relative activity falls from 54 to 40.

First: CCCCCCCCC1CCc2cc(/C(C)=C/c3ccc(C(=O)OCC)cc3)ccc2S1 (stereo unspecified)
Second: CCOC(=O)c1ccc(/C=C(\C)c2ccc3c(c2)CC[C@@H](CC)[S+]3[O-])cc1 (stereo partly specified)
The Relative activity of the first is higher: 43 for the first, 35.8 for the second.

Going from `CC1(C)CCOc2ccc(C(=O)Oc3ccc(/C=N\N=C(/N)S)cc3)cc21` to `CCOC(=O)c1ccc(/C=C(\C)c2ccc3c(c2)C(C)(C)CCO3)cc1`, the Relative activity rises from 33 to 35.7.

First: CC(/C=C/C=C(\C)c1ccc2c(c1)C(C)(C)CS2)=C\C(=O)O
Second: C/C(=C\c1ccc(C(=O)O)cc1)c1ccc2c(c1)C(C)(C)CS2
The Relative activity of the first is lower: 50 for the first, 56 for the second.

Going from `C/C(=C\c1ccc(C(=O)O)cc1)c1ccc2c(c1)C(C)(C)CO2` to `CCOC(=O)c1ccc(/C=C(\C)c2ccc3c(c2)C(C)(C)CCS3)cc1`, the Relative activity rises from 46 to 51.

`COC(=O)c1ccc(C(=O)Oc2c(C)cc3c(c2C)C(C)(C)CC(=O)O3)cc1` was tested, and the Relative activity was 29.
